Here are results for ten compounds from ChEMBL document CHEMBL1124210, “Synthesis and biological activity of some transition-state inhibitors of human renin” (J Med Chem, 1988).

The target of one experiment is T1, Renin (Homo sapiens, UniProt P00797).
T1 sequence (P00797 whole entry): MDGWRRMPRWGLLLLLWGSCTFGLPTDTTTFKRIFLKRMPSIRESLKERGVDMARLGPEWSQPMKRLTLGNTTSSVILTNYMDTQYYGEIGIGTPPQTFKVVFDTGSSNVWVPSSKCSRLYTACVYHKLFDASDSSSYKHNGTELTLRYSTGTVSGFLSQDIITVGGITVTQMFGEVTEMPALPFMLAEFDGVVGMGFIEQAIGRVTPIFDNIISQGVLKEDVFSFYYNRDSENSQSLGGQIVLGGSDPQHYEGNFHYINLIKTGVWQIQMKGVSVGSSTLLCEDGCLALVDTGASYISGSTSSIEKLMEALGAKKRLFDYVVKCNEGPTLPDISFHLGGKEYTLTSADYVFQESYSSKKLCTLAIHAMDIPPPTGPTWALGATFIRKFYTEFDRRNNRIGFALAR
Kind of experiment: In vitro inhibition of purified Human kidney renin (250 pg/mL) incubated with angiotensinogen at pH 7.2. An outline of the steps: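 Purified human kidney renin at 250 pg/mL, incubated at 37 °C with human angiotensinogen at pH 7.2.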

The next experiment addresses T2, Cathepsin D (Bos taurus, UniProt P80209).
T2 sequence (P80209 whole entry): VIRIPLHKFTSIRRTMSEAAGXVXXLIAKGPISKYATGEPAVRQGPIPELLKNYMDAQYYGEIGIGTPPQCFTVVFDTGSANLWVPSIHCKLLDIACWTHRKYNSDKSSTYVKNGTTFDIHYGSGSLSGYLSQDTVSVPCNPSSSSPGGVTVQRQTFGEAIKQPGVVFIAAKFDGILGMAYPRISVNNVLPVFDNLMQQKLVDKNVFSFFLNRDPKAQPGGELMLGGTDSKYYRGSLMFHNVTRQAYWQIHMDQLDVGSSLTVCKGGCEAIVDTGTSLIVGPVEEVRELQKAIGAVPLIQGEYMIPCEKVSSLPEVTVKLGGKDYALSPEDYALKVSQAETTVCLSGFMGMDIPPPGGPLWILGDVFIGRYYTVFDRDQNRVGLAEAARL
As to the kind of experiment: In vitro inhibition of bovine cathepsin D.

The test system of experiment [1] is Monkey. As to the kind of experiment: Reduction of blood pressure measured 60 min after administration of compound(dose 10mg/kg, po). Type of experiment: functional. An outline of the steps: (§1)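 Salt-depleted marmosets given a single intravenous or oral dose. Blood pressure change recorded in mmHg at 30, 60 and 120 min after dosing.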
The test system of experiment [2] is Monkey. As to the kind of experiment: Reduction of blood pressure measured 60 min after administration of compound(dose 1 mg/kg, iv). Type of experiment: functional. An outline of the steps: as §1
Experiment [3] relates to Monkey. As to the kind of experiment: Reduction of blood pressure measured 60 min after administration of compound(dose 1 mg/kg, p.o.). Type of experiment: functional. To be noted: route oral. Summed up:
as §1

For experiment [4], the system named is Monkey. As to the kind of experiment: Reduction of blood pressure measured 60 min after administration of compound(dose 3 mg/kg, po). Type of experiment: functional. An outline of the steps:
as §1

In experiment [5] the test system is Monkey. Kind of experiment: Reduction of blood pressure measured 120 min after administration of compound(dose 0.1 mg/kg, iv). Type of experiment: functional. An outline of the steps: as §1
Experiment [6] deals with Monkey. As to the kind of experiment: Reduction of blood pressure measured 120 min after administration of compound(dose 10 mg/kg, po). Type of experiment: functional. Summed up: as §1
Experiment [7] relates to Monkey. Kind of experiment: Reduction of blood pressure measured 120 min after administration of compound(dose 1 mg/kg, iv). Type of experiment: functional. An outline of the steps:
as §1

In experiment [8] the test system is Monkey. Kind of experiment: Reduction of blood pressure measured 120 min after administration of compound(dose 1 mg/kg, p.o.). To be noted: route oral. Type of experiment: functional. An outline of the steps: as §1
In experiment [9] the test system is Monkey. Kind of experiment: Reduction of blood pressure measured 120 min after administration of compound(dose 3 mg/kg, po). Type of experiment: functional. Summed up:
as §1

Experiment [10] deals with Monkey. Kind of experiment: Reduction of blood pressure measured 30 min after administration of compound(dose 0.1 mg/kg, iv). Type of experiment: functional. Summed up:
as §1

Experiment [11] concerns Monkey. As to the kind of experiment: Reduction of blood pressure measured 30 min after administration of compound(dose 10mg/kg, po). Type of experiment: functional. An outline of the steps:
as §1

The subject of experiment [12] is Monkey. As to the kind of experiment: Reduction of blood pressure measured 30 min after administration of compound(dose 1 mg/kg, iv). Type of experiment: functional. Summed up:
as §1

Experiment [13] has as its system Monkey. As to the kind of experiment: Reduction of blood pressure measured 30 min after administration of compound(dose 1 mg/kg, p.o.). To be noted: route oral. Type of experiment: functional. Summed up:
as §1

The test system of experiment [14] is Monkey. Kind of experiment: Reduction of blood pressure measured 30 min after administration of compound(dose 3mg/kg, po). Type of experiment: functional. Summed up: as §1
Experiment [15] has as its system Monkey. Kind of experiment: Reduction of blood pressure measured 60 min after administration of compound(dose 0.1 mg/kg, iv). Type of experiment: functional. An outline of the steps: as §1

*1 amine or outer side, *2 acyl side, *3 side chain or, on linkers, in order; H or OH if unused. Where a SMILES comes first, the peptide text is derived from it. [ ]: non-standard residue; d: D form. The star is where a group is joined. ξ: configuration not given here. LeuΨ(ξCHOHCH2)Val = CC(C)C[C@H](N[*:1])C(O)C[C@H](C(=O)[*:2])C(C)C; Boc = CC(C)(C)OC(=O)*; Piv = CC(C)(C)C(=O)*

As usually defined, the IC50 is the midpoint of a concentration-inhibition curve. As to `CCCCNC(=O)[C@@H](CC(O)[C@H](CC1CCCCC1)NC(=O)[C@H](Cc1cnc[nH]1)NC(=O)[C@@H](CSC(C)(C)C)Cc1ccccc1)C(C)C` (stereo not given in full), the IC50 against Renin stood at 0.004 µM.
The same measure, in the same setting: under `CCCCNC(=O)[C@@H](CC(O)[C@H](CC1CCCCC1)NC(=O)[C@H](Cc1c[nH]cn1)NC(=O)[C@H](Cc1ccccc1)C[S+]([O-])C(C)(C)C)C(C)C` (stereo not given in full) stands 0.002 µM.
Turning to `CCCCNC(=O)[C@@H](CC(O)[C@H](CC1CCCCC1)NC(=O)[C@H](Cc1c[nH]cn1)NC(=O)C(Cc1ccccc1)CS(=O)(=O)C(C)(C)C)C(C)C` (stereo in doubt; 8i), half-maximal inhibition on Cathepsin D (IC50) was put at 3.2 µM. Moreover, the Delta blood pressure is on record as -23 mmHg with Monkey [1]; -13 mmHg with Monkey [2]; -5 mmHg in the experiment with Monkey [3]; -10 mmHg with Monkey [4]; -1 mmHg in the experiment with Monkey [5]; -23 mmHg with Monkey [6]. Moreover, the Delta blood pressure is on record as -12 mmHg with Monkey [7]; -6 mmHg in the experiment on Monkey [8]; -8 mmHg with Monkey [9]; -13 mmHg in the experiment on Monkey [10]; -18 mmHg in the experiment with Monkey [11]; -17 mmHg in the experiment on Monkey [12]. Besides, the Delta blood pressure in the experiment with Monkey [13] is listed as 0 mmHg; in the experiment with Monkey [14], -6 mmHg; in the experiment on Monkey [15] it was -5 mmHg.
The compound `CCCCNC(=O)[C@@H](CC(O)[C@H](CC(C)C)NC(=O)[C@H](Cc1cnc[nH]1)NC(=O)C(C)(OC(=O)C(C)(C)C)c1ccccc1)C(C)C` (stereo not given in full) yielded an IC50 at Renin of 0.02 µM.
On the same count and under the same terms, next, `CCCCNC(=O)[C@@H](CC(O)[C@H](CC1CCCCC1)NC(=O)[C@H](Cc1c[nH]cn1)NC(=O)C(CC(=O)C(C)(C)C)Cc1ccccc1)C(C)C` (stereo not given in full): 0.006 µM.
Compound `CCCCNC(=O)[C@@H](CC(O)[C@H](CC1CCCCC1)NC(=O)[C@H](Cc1cnc[nH]1)NC(=O)C(Cc1ccccc1)CP(=O)(OCC)OCC)C(C)C` (stereo not given in full) displayed a 50% inhibitory concentration (IC50) on Renin of 0.004 µM.
On the same count and under the same terms, next, `CC[C@H](C)[C@H](NC(=O)[C@@H](CC(O)[C@H](CC(C)C)NC(=O)[C@H](Cc1cnc[nH]1)NC(=O)C(C)(OC(=O)C(C)(C)C)c1ccccc1)C(C)C)C(=O)N[C@@H](Cc1cnc[nH]1)C(N)=O` (stereo not given in full): 0.02 µM; `CC[C@H](C)[C@H](NC(=O)[C@@H](CC(O)[C@H](CC(C)C)NC(=O)[C@H](Cc1cnc[nH]1)NC(=O)[C@H](Cc1ccccc1)NC(=O)OC(C)(C)C)C(C)C)C(=O)N[C@@H](Cc1cnc[nH]1)C(N)=O` (stereo not given in full) (Boc-FH[LeuΨ(ξCHOHCH2)Val]IH-NH2): 0.015 µM; `CC[C@H](C)[C@H](NC(=O)[C@@H](CC(O)[C@H](CC(C)C)NC(=O)[C@H](Cc1c[nH]cn1)NC(=O)[C@H](Cc1ccccc1)NC(=O)C(C)(C)C)C(C)C)C(=O)N[C@@H](Cc1c[nH]cn1)C(N)=O` (stereo not given in full) (Piv-FH[LeuΨ(ξCHOHCH2)Val]IH-NH2): 0.02 µM.
On the same count and under the same terms, next, `CCCCNC(=O)[C@@H](CC(O)[C@H](CC1CCCCC1)NC(=O)[C@H](Cc1c[nH]cn1)NC(=O)C(C)(OC(=O)C(C)(C)C)c1ccccc1)C(C)C` (stereo not given in full): 0.007 µM.
